Reference: ChEMBL document CHEMBL1148711, “Naphthalen-1-yl-(4-pentyloxynaphthalen-1-yl)methanone: a potent, orally bioavailable human CB1/CB2 dual agonist with antihyperalgesic properties and restricted central nervous system penetration” (J Med Chem, 2007)

Columns and labels:
[1] = biological target: T1, Cannabinoid receptor 2 (Homo sapiens, UniProt P34972); assay: Displacement of [3H]CP-55940 human CB2 receptor expressed in CHOK1 cells; format: cell-based, CHO-K1
Procedure, shortened: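 Human CB2 expressed in CHO cells. Values are the mean ± SEM of at least three determinations, derived by logistic curve fitting.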

[2] = biological target: Cannabinoid receptor 1 (Homo sapiens, UniProt P21554); assay: Displacement of [3H]CP-55940 from human CB1 receptor expressed in HEK293 cells; format: cell-based
Cannabinoid receptor 1 (Homo sapiens, UniProt P21554), sequence (P21554 whole entry): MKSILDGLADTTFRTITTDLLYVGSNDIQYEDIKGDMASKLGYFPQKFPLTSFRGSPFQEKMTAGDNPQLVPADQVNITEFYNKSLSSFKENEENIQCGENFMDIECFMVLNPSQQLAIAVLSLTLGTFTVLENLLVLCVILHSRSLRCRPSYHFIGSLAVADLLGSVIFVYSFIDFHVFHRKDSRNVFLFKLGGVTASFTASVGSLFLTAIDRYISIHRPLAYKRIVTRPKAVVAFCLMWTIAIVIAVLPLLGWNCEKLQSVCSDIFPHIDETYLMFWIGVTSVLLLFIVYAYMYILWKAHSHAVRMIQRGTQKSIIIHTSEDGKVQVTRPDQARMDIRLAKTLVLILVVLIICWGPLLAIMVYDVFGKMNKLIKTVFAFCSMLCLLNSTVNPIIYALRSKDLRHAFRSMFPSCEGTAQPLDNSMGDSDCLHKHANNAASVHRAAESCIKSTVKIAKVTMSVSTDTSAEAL

[3] = biological target: T1, Cannabinoid receptor 2; assay: Agonist activity at human CB2 receptor expressed in CHOK1 cells assessed as reversal of forskolin-evoked cAMP accumulation relative to CP-55940; format: functional, cell-based; settings: CHO-K1
Procedure, shortened: (§1)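 CHO cells expressing human CB2 were stimulated with forskolin, and agonist reversal of cyclic AMP accumulation was measured. Potency is given as mean ± SEM of 3–13 independent measurements. Emax is the maximal reversal, expressed as a percentage of the value obtained with a reference agonist.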

[4] = species on record: Rattus norvegicus; assay: Antihyperalgesic activity in rat assessed as reversal of hyperalgesia; format: functional
Procedure, shortened: (§2)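 Rat model of neuropathic mechanical hyperalgesia with oral dosing. Read-out was paw withdrawal threshold of the ipsilateral paw, followed from 1 h after dosing, with 12 animals per group, as mean ± SEM. Groups were compared with vehicle by ANOVA and Tukey's HSD.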

[5] = biological target: Cytochrome P450 3A4 (Homo sapiens, UniProt P08684); assay: Inhibition of CYP3A4 in human liver microsomes; format: ADME, Microsome
Cytochrome P450 3A4, sequence (P08684 whole entry): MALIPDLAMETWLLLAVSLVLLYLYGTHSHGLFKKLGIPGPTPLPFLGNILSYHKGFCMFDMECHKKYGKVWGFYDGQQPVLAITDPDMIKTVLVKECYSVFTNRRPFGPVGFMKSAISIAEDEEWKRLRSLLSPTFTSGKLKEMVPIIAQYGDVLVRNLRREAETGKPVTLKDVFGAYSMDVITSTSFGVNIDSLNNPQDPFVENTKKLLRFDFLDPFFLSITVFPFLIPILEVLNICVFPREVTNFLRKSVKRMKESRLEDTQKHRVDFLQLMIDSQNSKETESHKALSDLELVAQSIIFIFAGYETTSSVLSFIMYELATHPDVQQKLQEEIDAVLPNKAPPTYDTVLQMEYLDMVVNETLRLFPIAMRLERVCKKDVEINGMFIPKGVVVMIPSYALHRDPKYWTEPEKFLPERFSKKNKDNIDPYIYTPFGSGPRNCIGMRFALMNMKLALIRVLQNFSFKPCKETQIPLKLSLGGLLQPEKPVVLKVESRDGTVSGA

[6] = AUC (0 to infinity) in Wistar rat at 1 mg/kg, iv; format: ADME, organism-based; set-up: time infinity, dose 1 mg/kg, route intravenous; settings: plasma
Procedure, shortened: (§3)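 Wistar rats dosed once iv at 1 mg/kg or orally at 3.4 mg/kg. Plasma parameters (half-life, steady-state volume of distribution, total clearance, AUC0-∞, Tmax, Cmax) were derived from the concentration–time profiles. Absolute oral bioavailability was calculated from the po and iv AUC0-∞.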

[7] = Partition coefficient, log P of the compound; format: physicochemical; settings: octanol/water
[8] = Total clearance in Wistar rat at 1 mg/kg, iv; format: ADME, organism-based; set-up: dose 1 mg/kg, route intravenous; settings: in vivo; procedure, shortened: as §3
[9] = system: Liver microsomes; assay: Intrinsic clearance in rat liver microsomes; format: ADME, Microsome
[10] = Volume of distribution at steady state in Wistar rat at 1 mg/kg, iv; format: ADME, organism-based; set-up: dose 1 mg/kg, route intravenous; settings: in vivo, read-out: Vdss; procedure, shortened: as §3
[11] = biological target: Cytochrome P450 2E1 (Homo sapiens, UniProt P05181); assay: Inhibition of CYP2E1 in human liver microsomes; format: ADME, Microsome
Cytochrome P450 2E1, sequence (P05181 whole entry): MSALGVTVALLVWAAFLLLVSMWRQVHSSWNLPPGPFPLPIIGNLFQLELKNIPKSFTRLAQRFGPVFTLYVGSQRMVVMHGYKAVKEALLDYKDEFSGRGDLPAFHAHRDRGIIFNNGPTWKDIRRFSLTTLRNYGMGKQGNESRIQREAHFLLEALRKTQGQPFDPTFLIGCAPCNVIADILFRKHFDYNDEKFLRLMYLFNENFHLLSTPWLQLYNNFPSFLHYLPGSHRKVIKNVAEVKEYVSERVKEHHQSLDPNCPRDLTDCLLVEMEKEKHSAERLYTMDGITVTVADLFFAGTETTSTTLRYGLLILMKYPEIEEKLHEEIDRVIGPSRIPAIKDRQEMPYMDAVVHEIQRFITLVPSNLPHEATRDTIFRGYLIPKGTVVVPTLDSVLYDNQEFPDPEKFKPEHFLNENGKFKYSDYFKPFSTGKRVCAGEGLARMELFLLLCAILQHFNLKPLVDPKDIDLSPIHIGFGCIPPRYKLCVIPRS

[12] = biological target: Cytochrome P450 2D6 (Homo sapiens, UniProt P10635); assay: Inhibition of CYP2D6 in human liver microsomes; format: ADME, Microsome
Cytochrome P450 2D6, sequence (P10635 whole entry): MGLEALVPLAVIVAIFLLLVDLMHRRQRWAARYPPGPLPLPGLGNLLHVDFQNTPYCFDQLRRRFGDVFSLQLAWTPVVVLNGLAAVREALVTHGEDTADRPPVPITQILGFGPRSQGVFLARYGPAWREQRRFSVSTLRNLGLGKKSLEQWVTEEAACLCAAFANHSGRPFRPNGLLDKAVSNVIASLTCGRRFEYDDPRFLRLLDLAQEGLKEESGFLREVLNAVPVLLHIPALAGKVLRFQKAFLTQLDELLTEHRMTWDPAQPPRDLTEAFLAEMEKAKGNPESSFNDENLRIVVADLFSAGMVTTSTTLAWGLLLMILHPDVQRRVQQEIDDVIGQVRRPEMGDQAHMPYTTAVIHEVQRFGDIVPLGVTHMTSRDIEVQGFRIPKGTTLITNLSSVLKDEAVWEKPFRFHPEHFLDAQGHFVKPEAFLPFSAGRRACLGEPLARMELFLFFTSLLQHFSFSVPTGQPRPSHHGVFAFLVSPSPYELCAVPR

[13] = Half life in Wistar rat at 1 mg/kg, iv; format: ADME, organism-based; set-up: dose 1 mg/kg, route intravenous; settings: in vivo, read-out: beta t1/2 (converted); procedure, shortened: as §3
[14] = biological target: Cytochrome P450 2C9 (Homo sapiens, UniProt P11712); assay: Inhibition of CYP2C9 in human liver microsomes; format: ADME, Microsome
Cytochrome P450 2C9, sequence (P11712 whole entry): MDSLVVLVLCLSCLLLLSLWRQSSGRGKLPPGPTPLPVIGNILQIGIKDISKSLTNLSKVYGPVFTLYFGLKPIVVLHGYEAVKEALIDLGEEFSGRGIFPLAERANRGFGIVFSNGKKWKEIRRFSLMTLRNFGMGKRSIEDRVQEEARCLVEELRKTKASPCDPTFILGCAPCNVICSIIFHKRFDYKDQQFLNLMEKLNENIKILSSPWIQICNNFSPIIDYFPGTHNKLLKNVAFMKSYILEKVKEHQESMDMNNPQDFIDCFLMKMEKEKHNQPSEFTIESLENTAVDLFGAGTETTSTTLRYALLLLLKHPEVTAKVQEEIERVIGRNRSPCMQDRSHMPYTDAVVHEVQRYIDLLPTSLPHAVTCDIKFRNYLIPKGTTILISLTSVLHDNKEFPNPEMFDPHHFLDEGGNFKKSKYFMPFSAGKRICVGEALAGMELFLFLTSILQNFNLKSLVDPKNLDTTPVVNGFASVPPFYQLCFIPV

[15] = system: Rattus norvegicus; assay: Antihyperalgesic activity in rat assessed as reversal of hyperalgesia at 3 mg/kg, po after 1 hr; format: functional; procedure, shortened: as §2
[16] = Tmax in Wistar rat at 3.4 mg/kg, po; format: ADME, organism-based; set-up: dose 3.4 mg/kg, route oral; settings: in vivo; procedure, shortened: as §3
[17] = biological target: T2, Cytochrome P450 1A2 (Homo sapiens, UniProt P05177); assay: Inhibition of CYP1A2 in human liver microsomes; format: ADME, Microsome
T2 sequence (P05177 whole entry): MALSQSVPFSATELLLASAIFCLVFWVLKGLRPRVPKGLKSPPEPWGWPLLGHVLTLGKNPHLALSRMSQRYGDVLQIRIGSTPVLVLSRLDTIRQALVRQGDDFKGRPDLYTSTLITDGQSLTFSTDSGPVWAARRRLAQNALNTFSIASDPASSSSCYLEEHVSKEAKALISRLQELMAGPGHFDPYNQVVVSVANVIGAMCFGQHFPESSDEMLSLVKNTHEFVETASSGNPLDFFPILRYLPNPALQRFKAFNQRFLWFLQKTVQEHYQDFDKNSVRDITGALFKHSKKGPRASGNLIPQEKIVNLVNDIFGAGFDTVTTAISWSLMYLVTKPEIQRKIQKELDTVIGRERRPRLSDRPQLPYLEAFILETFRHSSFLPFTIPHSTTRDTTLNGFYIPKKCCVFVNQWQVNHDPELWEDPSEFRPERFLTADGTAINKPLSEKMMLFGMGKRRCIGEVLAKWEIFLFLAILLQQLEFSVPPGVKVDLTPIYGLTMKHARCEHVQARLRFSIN

[18] = biological target: T1, Cannabinoid receptor 2; assay: Agonist activity at human CB2 receptor expressed in CHOK1 cells assessed as reversal of forskolin-evoked cAMP accumulation; format: functional, cell-based, CHO-K1; procedure, shortened: as §1
[19] = Plasma protein binding; format: ADME, cell-free; settings: human, read-out: PPB
[20] = biological target: T3, Cytochrome P450 2C8 (Homo sapiens, UniProt P10632); assay: Inhibition of CYP2C8 in human liver microsomes; format: ADME, Microsome
T3 sequence (P10632 whole entry): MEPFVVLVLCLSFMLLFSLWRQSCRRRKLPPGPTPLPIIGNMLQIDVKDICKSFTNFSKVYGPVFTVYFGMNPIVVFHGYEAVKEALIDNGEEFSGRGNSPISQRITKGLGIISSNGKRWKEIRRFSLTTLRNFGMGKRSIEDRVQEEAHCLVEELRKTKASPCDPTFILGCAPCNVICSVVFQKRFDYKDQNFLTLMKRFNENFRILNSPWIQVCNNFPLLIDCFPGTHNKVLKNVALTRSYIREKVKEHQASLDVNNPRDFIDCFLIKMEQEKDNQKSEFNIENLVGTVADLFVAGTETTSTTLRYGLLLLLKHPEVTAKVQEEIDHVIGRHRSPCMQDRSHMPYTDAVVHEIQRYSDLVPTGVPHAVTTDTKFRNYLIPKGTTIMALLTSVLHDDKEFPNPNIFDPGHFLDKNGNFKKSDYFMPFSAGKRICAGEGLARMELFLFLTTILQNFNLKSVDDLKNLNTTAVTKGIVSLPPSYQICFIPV

[21] = AUC (0 to infinity) in Wistar rat at 3.4 mg/kg, po; format: ADME, organism-based; set-up: time infinity, dose 3.4 mg/kg, route oral; settings: plasma; procedure, shortened: as §3
[22] = system: Brain; assay: Drug level in brain in Wistar rat after 4 hrs; format: ADME, tissue-based; settings: in vivo
Procedure, shortened: (§4)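 Single oral dose of 3 mg/kg in Wistar rats. Plasma and brain concentrations were followed over time after dosing.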

[23] = Bioavailability in Wistar rat at 3.4 mg/kg, po; format: ADME, organism-based; settings: in vivo; procedure, shortened: as §3
[24] = system: Liver microsomes; assay: Intrinsic clearance in human liver microsomes; format: ADME, Microsome
[25] = biological target: Cannabinoid receptor 1 (Rattus norvegicus, UniProt P20272); assay: Inhibition of rat CB1 receptor
Cannabinoid receptor 1 (Rattus norvegicus, UniProt P20272), sequence (P20272 whole entry): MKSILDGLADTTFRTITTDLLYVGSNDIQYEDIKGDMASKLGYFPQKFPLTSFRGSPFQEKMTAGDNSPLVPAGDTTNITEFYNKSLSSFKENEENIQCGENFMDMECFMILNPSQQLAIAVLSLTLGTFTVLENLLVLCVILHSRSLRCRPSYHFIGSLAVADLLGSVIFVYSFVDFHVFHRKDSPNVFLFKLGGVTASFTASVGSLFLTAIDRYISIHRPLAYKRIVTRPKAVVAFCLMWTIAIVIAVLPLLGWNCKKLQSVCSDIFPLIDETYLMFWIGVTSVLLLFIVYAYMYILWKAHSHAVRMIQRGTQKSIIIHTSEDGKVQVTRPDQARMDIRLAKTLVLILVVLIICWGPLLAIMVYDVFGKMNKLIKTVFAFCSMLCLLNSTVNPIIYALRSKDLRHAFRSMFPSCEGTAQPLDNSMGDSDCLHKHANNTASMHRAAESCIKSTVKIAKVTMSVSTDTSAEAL

[26] = Cmax in Wistar rat at 3.4 mg/kg, po; format: ADME, organism-based; set-up: dose 3.4 mg/kg, route oral; settings: in vivo; procedure, shortened: as §3
[27] = biological target: Cytochrome P450 2C19 (Homo sapiens, UniProt P33261); assay: Inhibition of CYP2C19 in human liver microsomes; format: ADME, Microsome
Cytochrome P450 2C19, sequence (P33261 whole entry): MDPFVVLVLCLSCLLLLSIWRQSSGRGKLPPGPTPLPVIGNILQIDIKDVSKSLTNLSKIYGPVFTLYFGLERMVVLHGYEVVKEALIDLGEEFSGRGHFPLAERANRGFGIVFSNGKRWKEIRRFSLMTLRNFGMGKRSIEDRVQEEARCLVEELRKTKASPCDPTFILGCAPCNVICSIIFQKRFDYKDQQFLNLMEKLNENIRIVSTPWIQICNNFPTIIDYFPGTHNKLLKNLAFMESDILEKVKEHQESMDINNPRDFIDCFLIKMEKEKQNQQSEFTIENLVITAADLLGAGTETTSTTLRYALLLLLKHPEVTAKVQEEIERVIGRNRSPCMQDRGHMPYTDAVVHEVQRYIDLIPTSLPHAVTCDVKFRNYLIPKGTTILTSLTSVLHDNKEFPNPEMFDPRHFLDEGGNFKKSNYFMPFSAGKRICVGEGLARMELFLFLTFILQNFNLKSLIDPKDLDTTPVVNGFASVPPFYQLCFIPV

[28] = Cmax in Wistar rat at 3 mg/kg, po after 1 hr; format: ADME, organism-based; set-up: dose 3 mg/kg, route oral; settings: in vivo; procedure, shortened: as §4

T1 sequence (P34972 whole entry): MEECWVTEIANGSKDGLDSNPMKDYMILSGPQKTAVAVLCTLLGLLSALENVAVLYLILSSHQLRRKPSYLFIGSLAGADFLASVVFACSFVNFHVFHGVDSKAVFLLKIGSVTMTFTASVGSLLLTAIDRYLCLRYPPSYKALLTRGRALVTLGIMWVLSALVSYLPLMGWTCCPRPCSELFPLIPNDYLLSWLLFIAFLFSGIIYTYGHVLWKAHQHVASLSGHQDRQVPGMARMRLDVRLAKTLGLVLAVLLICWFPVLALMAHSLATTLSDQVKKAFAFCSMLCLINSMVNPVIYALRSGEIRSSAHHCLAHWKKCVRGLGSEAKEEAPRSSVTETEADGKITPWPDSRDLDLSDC

With O=C(c1cccc2ccccc12)c1ccc(OCCc2ccccc2)c2ccccc12 the IC50 [1] was 2000 nM and the IC50 [2] was 930 nM.
Work on CCCCCNc1ccc(C(=O)c2cccc3ccccc23)c2ccccc12 yielded an IC50 [1] of 120 nM and an IC50 [2] of 25 nM.
CCCCCCC(C)(C)c1ccc([C@@H]2C[C@H](O)CC[C@H]2CCCO)c(O)c1 [CP-55940] showed an Emax [3] of 100% and a D50 [4] of 0.08 mg/kg.
CCCOc1ccc(C(=O)c2cccc3ccccc23)c2ccccc12 gave an IC50 [1] of 90 nM and an IC50 [2] of 300 nM.
CCCCOc1ccc(C(=O)c2cccc3ccccc23)c2ccccc12 gave an IC50 [1] of 85 nM and an IC50 [2] of 48 nM.
Work on CCCCCCOc1ccc(C(=O)c2cccc3ccccc23)c2ccccc12 yielded an IC50 [1] of 660 nM and an IC50 [2] of 160 nM.
Cc1c(C(=O)c2cccc3ccccc23)c2cccc3c2n1[C@H](CN1CCOCC1)CO3 [WIN-552122] showed an Emax [3] of 96.9% and a D50 [4] of 0.52 mg/kg.
CCCCCOc1ccc(C(=O)c2cccc3ccccc23)c2ccccc12 showed an IC50 [5] greater than 200 µM, an AUC(0-inf) [6] of 5.72 µM·h and a logP [7] of 6.85. The clearance [8] was 8 mL/min/kg, the CL [9] was less than 5 µL/min and the Vd [10] was 9.6 L/kg. The IC50 [11] was greater than 200 µM, the IC50 [1] was 98 nM and the IC50 [12] was greater than 200 µM. The half-life [13] was 2.69 days, the Emax [3] was 88.4% and the IC50 [14] was 80.8 µM. For the same compound, the Activity [15] was 90%, the Tmax [16] was 1 h and the IC50 [17] was greater than 200 µM. The EC50 [18] was 27.9 nM, the fraction unbound [19] was less than 0.01 and the IC50 [20] was greater than 200 µM. For the same compound, the AUC(0-inf) [21] was 8.39 µM·h, the D50 [4] was 0.17 mg/kg and the Drug uptake [22] was 0.24 µmol/kg. For the same compound, the bioavailability [23] was 43%, the CL [24] was less than 5 µL/min and the IC50 [25] was 22 nM. For the same compound, the Cmax [26] was 1600 nM, the IC50 [27] was greater than 200 µM and the Cmax [28] was 1130 nM.
